Bioassay records deposited in PubChem BioAssay by The Scripps Research Institute Molecular Screening Center.
This is a sample that favours compounds with a hit; in the whole collection about 3.1% have one here.
GPR7 antagonist: antagonists of human GPR7 (neuropeptides B/W receptor 1); P48145; inhibition, % at 4.4 µM; GPR7-expressing cells, fluorescence antagonist assay; 1.1% of 290,000 active; in the data active means inhibition above about 16%, passing the limit was not always enough;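 further: cells stimulated with the agonist NPW; 0% = agonist with vehicle and 100% = vehicle without agonist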
OX1R antag-1: blocks the human orexin 1 receptor. O43613. CHO/OX1R cells, Fluo-8 calcium fluorescence, orexin A. inhibition, % at 5 µM. 0.43% of 330,000 active. AID 434989;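 active means inhibition above its plate's threshold, mean inhibition of all tested compounds on the plate plus 3 SD, cut at about 37% in these data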;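 further: 0% = orexin A challenge wells and 100% = SB-334867-A antagonist wells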
Target sequence (O43613 whole entry, looked up): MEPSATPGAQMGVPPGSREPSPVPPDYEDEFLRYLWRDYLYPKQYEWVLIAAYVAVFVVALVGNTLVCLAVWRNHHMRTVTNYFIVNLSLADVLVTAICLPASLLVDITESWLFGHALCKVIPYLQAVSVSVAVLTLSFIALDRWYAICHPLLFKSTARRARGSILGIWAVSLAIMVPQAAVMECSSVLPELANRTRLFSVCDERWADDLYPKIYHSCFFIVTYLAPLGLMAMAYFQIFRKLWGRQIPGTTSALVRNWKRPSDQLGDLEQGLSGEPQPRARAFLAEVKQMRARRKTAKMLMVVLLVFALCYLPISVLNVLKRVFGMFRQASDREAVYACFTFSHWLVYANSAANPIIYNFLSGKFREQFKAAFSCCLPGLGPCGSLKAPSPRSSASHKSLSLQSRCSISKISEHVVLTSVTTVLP
CHO parental Ca: counter-screen for OX1R antagonists: effect in parental CHO cells; parental CHO-K1, ATP-induced calcium, Fluo-8 fluorescence; 0.63% of 330,000 active; inhibition, % at 5.6 µM;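 active means inhibition above that plate's mean sample inhibition plus 3 SD, cut at about 26% in these data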;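 further: 0% = ATP-challenged DMSO wells and 100% = DMSO wells without ATP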
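Assay system: parental CHO cells; Read-out basis: percent inhibition of ATP-evoked calcium rise, normalized to controls; Benchmarks: ATP and no-ATP DMSO wells; Compound dosing: single nominal dose of 5.6 µM per compound; Signal: Fluo-8 calcium dye fluorescence; Also added: ATP as calcium-mobilizing challenge; Repeats: singlicate.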
GalR3 antag: antagonists of human GalR3; O60755; HEK293 GalR3-CNG cAMP membrane potential fluorescence; galR3 body fused to GalR1 C-terminus; inhibition, % at 3 µM; 0.44% of 360,000 active; AID 651719;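 active means inhibition above the screen-wide average plus 3 SD, cut at about 13% in these data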;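 further: forskolin and galanin both at EC90 stimulate the cells; cAMP rise reported by CNG channel membrane potential dye signal; 0% = forskolin plus galanin with DMSO and 100% = forskolin alone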
OX1R antag-2: blocks the human orexin 1 receptor | OX1R-expressing cells, FRET antagonist read-out | inhibition, % at 6.6 µM | 1.8% of 330,000 active; in the data active means inhibition mostly above about 38%, no sharp cut-off; inactive means mostly below about 40%;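 further: 0% = agonist challenge alone and 100% = reference antagonist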
GalR3 conf: confirmation of human galanin receptor 3 antagonists. inhibition, % at 3 µM. HEK293 GalR3 CNG cAMP biosensor, membrane potential fluorescence; galR3 fused to GalR1 carboxy tail; challenged with forskolin and galanin at EC90. 59% of 1,600 active. shares compounds with GalR3 antag;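 active means inhibition above the primary screen's cutoff, the mean inhibition of all screened compounds plus 3 SD, cut at about 13% in these data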;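 further: 0% = forskolin plus galanin and 100% = forskolin alone with DMSO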
HEK-CNG parental: counter-screen for GalR3 antagonists: nonspecific agonists in parental HEK-CNG cells; shares compounds with GalR3 antag; HEK293-CNG parental cells, cAMP membrane potential fluorescence; normalised: DMSO wells 0%, forskolin wells 100%; activation, % at 3 µM; 10% of 1,600 active; in the data active means activation above about 1.3%
Numbers without * were called inactive.

Screening COC(=O)C1=C(c2ccc(OC)c(OC)c2)C[C@@H]2CC[C@H]1N2C(=O)NC1CC1 returned OX1R antag-1 4, CHO parental Ca -11, GalR3 antag 15*, OX1R antag-2 -2, GalR3 conf 1 and HEK-CNG parental 0.
`O=C(N/N=C/c1c(O)n(CCc2ccccc2)c(=O)[nH]c1=O)c1ccccc1O` gave GPR7 antagonist 6, OX1R antag-1 -15, CHO parental Ca -9, GalR3 antag 77*, OX1R antag-2 38, GalR3 conf 53* and HEK-CNG parental 0.
`CN1CCCC1c1ccc(=O)[nH]c1` (centres undefined) gave GalR3 antag -5.
Screening CCC(=NCCc1c[nH]c2ccccc12)c1c(O)n(C)c(=O)n(C)c1=O returned GPR7 antagonist 0, OX1R antag-1 20, CHO parental Ca 44*, GalR3 antag 76*, OX1R antag-2 27, GalR3 conf 37* and HEK-CNG parental 6.7*.
For CC[C@@]1(O)C(=O)OCc2c1cc1n(c2=O)Cc2cc3ccccc3nc2-1 the results were GPR7 antagonist -9, OX1R antag-1 -5, CHO parental Ca -8 and OX1R antag-2 55.
Screening COC(=O)C1=C(c2ccccc2OCc2ccccc2)C[C@@H]2CC[C@H]1N2C(=O)NCc1ccc([N+](=O)[O-])cc1 returned OX1R antag-1 1, CHO parental Ca -18, GalR3 antag -9 and OX1R antag-2 8.
O=C1N[C@@H](Cc2ccccc2)C(=O)N2[C@H]1C[C@H]1c3ccccc3N(OOSc3ccccc3)[C@H]12 was read as OX1R antag-1 -21, CHO parental Ca -22, GalR3 antag -4 and OX1R antag-2 13.
`CCCn1c(C)c(C(=O)c2cccc3ccccc23)c2ccccc21` gave OX1R antag-1 -29, CHO parental Ca 16, GalR3 antag -6 and OX1R antag-2 22.
`CCC12CCN(CC3(O)CC3)C(Cc3ccc(O)cc31)C2(C)C` (centres undefined) gave GalR3 antag -4.
`N#CC(C#N)=NNc1ccc(-n2ccc(C(F)(F)F)n2)cc1` gave GPR7 antagonist 26*, OX1R antag-1 53*, CHO parental Ca 50*, GalR3 antag 74*, OX1R antag-2 61*, GalR3 conf 80* and HEK-CNG parental 1.
For O=C(Cc1cc(=O)oc2cc(O)ccc12)NN=Cc1ccc(N(CCCl)CCCl)cc1 the results were GalR3 antag 16*, GalR3 conf 31* and HEK-CNG parental -1.
Screening CC(=NCc1cccnc1)c1c(O)n(-c2ccc(Cl)cc2)c(=O)[nH]c1=O returned GPR7 antagonist 6, OX1R antag-1 -20, CHO parental Ca -14, GalR3 antag 4 and OX1R antag-2 10.
CCC(=O)N1CCN(CCN=Cc2c(O)n(C)c(=O)n(C)c2=O)CC1 was read as GPR7 antagonist -9, OX1R antag-1 -12, CHO parental Ca -12, GalR3 antag -3 and OX1R antag-2 6.
Screening O=C(N/N=C/c1c(O)n(CCc2ccc(F)cc2)c(=O)[nH]c1=O)c1ccncc1 returned GPR7 antagonist 17, OX1R antag-1 -9, CHO parental Ca -12, GalR3 antag 25*, OX1R antag-2 13, GalR3 conf 19* and HEK-CNG parental 0.
Screening O=C(N/N=C/c1c(O)n(Cc2ccc(F)cc2)c(=O)[nH]c1=O)c1ccccc1O returned GPR7 antagonist -5, OX1R antag-1 13, CHO parental Ca -3, GalR3 antag 13*, OX1R antag-2 10, GalR3 conf 6 and HEK-CNG parental 0.
COC(=O)C1=C(c2cccc(C#N)c2)C[C@@H]2CC[C@H]1N2C(=O)NC1CC1 was read as OX1R antag-1 4, CHO parental Ca -9, GalR3 antag 15*, OX1R antag-2 2, GalR3 conf 13* and HEK-CNG parental 0.
Cn1c(O)c(C=NCCCCCCCCCCC(=O)O)c(=O)n(C)c1=O was read as GPR7 antagonist -10, OX1R antag-1 5, CHO parental Ca -5, GalR3 antag 17*, OX1R antag-2 13, GalR3 conf 13* and HEK-CNG parental 0.
